Measured values: ChEMBL document CHEMBL5058577, “EUbOPEN Chemogenomics Library 2 (Multiplex)” (2022)

Tested on: U2OS
Test: Multiplex assay against U2OS
Type: toxicity, cell-based
Conditions: human
Summary of the method: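 On a CQ1 microscope at 37°C and 5% CO2, live cells were imaged after compound addition. They had been stained at seeding with Hoechst33342, BioTracker Green Microtubule Cytoskeleton Dye, MitoTracker Red and Annexin V Alexa Fluor 680. CellPathfinder machine-learning gating assigned cells to Hoechst high-intensity objects or normal cells, normal cells to healthy, pyknosed or fragmented nuclei, and pyknosed cells to mitotic or apoptotic. Tubulin, mitochondrial-mass and membrane-permeability phenotypes are per cents of healthy-nucleus cells.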

[1] = 12 h, 1 µM, compound concentration 1 uM, replicate 1
[2] = 12 h, 1 µM, compound concentration 1 uM, replicate 2
[3] = 12 h, 10 µM, compound concentration 10 uM, replicate 1
[4] = 12 h, 10 µM, compound concentration 10 uM, replicate 2
[5] = 24 h, 1 µM, compound concentration 1 uM, replicate 1
[6] = 24 h, 1 µM, compound concentration 1 uM, replicate 2
[7] = 24 h, 10 µM, compound concentration 10 uM, replicate 1
[8] = 24 h, 10 µM, compound concentration 10 uM, replicate 2
[9] = 48 h, 1 µM, compound concentration 1 uM, replicate 1
[10] = 48 h, 1 µM, compound concentration 1 uM, replicate 2
[11] = 48 h, 10 µM, compound concentration 10 uM, replicate 1
[12] = 48 h, 10 µM, compound concentration 10 uM, replicate 2

SMILES: S=C(NCCCc1c[nH]cn1)NCCCN(Cc1ccc(Cl)c(Cl)c1)c1ccc(Br)cn1
- Population Apoptotic (%) [1]: 75%
- Population Fragmented Nuclei (%) [1]: 27%
- Population Healthy Nuclei (%) [1]: 63%
- Population Hoechst High Intensity Objects (%) [1]: 2%
- Population Membrane Permeable-Phenotype (%) [1]: 13%
- Population Mitochondria Different-Phenotype (%) [1]: 2%
- Population Mitotic Cells (%) [1]: 25%
- Population Normal (%) [1]: 97%
- Population Pyknosed Nuclei (%) [1]: 9%
- Population Tubulin-Different-Phenotype (%) [1]: 6%
- Total Cell Count [1]: 228
- Population Apoptotic (%) [2]: 80%
- Population Fragmented Nuclei (%) [2]: 20%
- Population Healthy Nuclei (%) [2]: 68%
- Population Hoechst High Intensity Objects (%) [2]: 3%
- Population Membrane Permeable-Phenotype (%) [2]: 6%
- Population Mitochondria Different-Phenotype (%) [2]: 9%
- Population Mitotic Cells (%) [2]: 20%
- Population Normal (%) [2]: 96%
- Population Pyknosed Nuclei (%) [2]: 11%
- Population Tubulin-Different-Phenotype (%) [2]: 1%
- Total Cell Count [2]: 93
- Population Apoptotic (%) [3]: 66%
- Population Fragmented Nuclei (%) [3]: 27%
- Population Healthy Nuclei (%) [3]: 46%
- Population Hoechst High Intensity Objects (%) [3]: 6%
- Population Membrane Permeable-Phenotype (%) [3]: 86%
- Population Mitochondria Different-Phenotype (%) [3]: 26%
- Population Mitotic Cells (%) [3]: 33%
- Population Normal (%) [3]: 93%
- Population Pyknosed Nuclei (%) [3]: 26%
- Population Tubulin-Different-Phenotype (%) [3]: 83%
- Total Cell Count [3]: 220
- Population Apoptotic (%) [4]: 58%
- Population Fragmented Nuclei (%) [4]: 24%
- Population Hoechst High Intensity Objects (%) [4]: 0%
- Population Membrane Permeable-Phenotype (%) [4]: 84%
- Population Mitochondria Different-Phenotype (%) [4]: 60%
- Population Mitotic Cells (%) [4]: 41%
- Population Normal (%) [4]: 100%
- Population Pyknosed Nuclei (%) [4]: 29%
- Population Tubulin-Different-Phenotype (%) [4]: 89%
- Total Cell Count [4]: 82
- Population Apoptotic (%) [5]: 81%
- Population Fragmented Nuclei (%) [5]: 22%
- Population Healthy Nuclei (%) [5]: 69%
- Population Hoechst High Intensity Objects (%) [5]: 3%
- Population Membrane Permeable-Phenotype (%) [5]: 11%
- Population Mitochondria Different-Phenotype (%) [5]: 3%
- Population Mitotic Cells (%) [5]: 18%
- Population Normal (%) [5]: 96%
- Population Pyknosed Nuclei (%) [5]: 8%
- Population Tubulin-Different-Phenotype (%) [5]: 9%
- Total Cell Count [5]: 285
- Population Apoptotic (%) [6]: 100%
- Population Fragmented Nuclei (%) [6]: 30%
- Population Healthy Nuclei (%) [6]: 65%
- Population Hoechst High Intensity Objects (%) [6]: 1%
- Population Membrane Permeable-Phenotype (%) [6]: 7%
- Population Mitochondria Different-Phenotype (%) [6]: 5%
- Population Mitotic Cells (%) [6]: 0%
- Population Normal (%) [6]: 98%
- Population Pyknosed Nuclei (%) [6]: 4%
- Population Tubulin-Different-Phenotype (%) [6]: 3%
- Total Cell Count [6]: 125
- Population Apoptotic (%) [7]: 62%
- Population Fragmented Nuclei (%) [7]: 33%
- Population Healthy Nuclei (%) [7]: 38%
- Population Hoechst High Intensity Objects (%) [7]: 5%
- Population Membrane Permeable-Phenotype (%) [7]: 59%
- Population Mitochondria Different-Phenotype (%) [7]: 17%
- Population Mitotic Cells (%) [7]: 37%
- Population Normal (%) [7]: 94%
- Population Pyknosed Nuclei (%) [7]: 28%
- Population Tubulin-Different-Phenotype (%) [7]: 54%
- Total Cell Count [7]: 227
- Population Apoptotic (%) [8]: 60%
- Population Fragmented Nuclei (%) [8]: 29%
- Population Healthy Nuclei (%) [8]: 40%
- Population Hoechst High Intensity Objects (%) [8]: 2%
- Population Membrane Permeable-Phenotype (%) [8]: 77%
- Population Mitochondria Different-Phenotype (%) [8]: 32%
- Population Mitotic Cells (%) [8]: 39%
- Population Normal (%) [8]: 97%
- Population Pyknosed Nuclei (%) [8]: 29%
- Population Tubulin-Different-Phenotype (%) [8]: 64%
- Total Cell Count [8]: 79
- Population Apoptotic (%) [9]: 83%
- Population Fragmented Nuclei (%) [9]: 17%
- Population Healthy Nuclei (%) [9]: 74%
- Population Hoechst High Intensity Objects (%) [9]: 1%
- Population Membrane Permeable-Phenotype (%) [9]: 5%
- Population Mitochondria Different-Phenotype (%) [9]: 3%
- Population Mitotic Cells (%) [9]: 16%
- Population Normal (%) [9]: 98%
- Population Pyknosed Nuclei (%) [9]: 7%
- Population Tubulin-Different-Phenotype (%) [9]: 2%
- Total Cell Count [9]: 409
- Population Apoptotic (%) [10]: 87%
- Population Fragmented Nuclei (%) [10]: 28%
- Population Healthy Nuclei (%) [10]: 60%
- Population Hoechst High Intensity Objects (%) [10]: 0%
- Population Mitotic Cells (%) [10]: 12%
- Population Normal (%) [10]: 99%
- Population Pyknosed Nuclei (%) [10]: 11%
- Population Tubulin-Different-Phenotype (%) [10]: 3%
- Total Cell Count [10]: 211
- Population Apoptotic (%) [11]: 70%
- Population Fragmented Nuclei (%) [11]: 43%
- Population Healthy Nuclei (%) [11]: 8%
- Population Hoechst High Intensity Objects (%) [11]: 21%
- Population Membrane Permeable-Phenotype (%) [11]: 46%
- Population Mitochondria Different-Phenotype (%) [11]: 20%
- Population Mitotic Cells (%) [11]: 29%
- Population Normal (%) [11]: 78%
- Population Pyknosed Nuclei (%) [11]: 47%
- Population Tubulin-Different-Phenotype (%) [11]: 26%
- Total Cell Count [11]: 230
- Population Apoptotic (%) [12]: 73%
- Population Fragmented Nuclei (%) [12]: 50%
- Population Healthy Nuclei (%) [12]: 15%
- Population Hoechst High Intensity Objects (%) [12]: 15%
- Population Membrane Permeable-Phenotype (%) [12]: 57%
- Population Mitochondria Different-Phenotype (%) [12]: 42%
- Population Mitotic Cells (%) [12]: 26%
- Population Normal (%) [12]: 84%
- Population Pyknosed Nuclei (%) [12]: 33%
- Population Tubulin-Different-Phenotype (%) [12]: 57%
- Total Cell Count [12]: 105
